Source: ChEMBL document CHEMBL1141245, “Discovery of novel 1-arylmethyl pyrrolidin-2-yl ethanol amines as calcium-sensing receptor antagonists” (Bioorg Med Chem Lett, 2005)

What was measured:
[1] = molecular target: T1, Extracellular calcium-sensing receptor (Homo sapiens, UniProt P41180); assay: Inhibition of intracellular calcium release in human TT cells containing calcium-sensing receptor by FLIPR; assay type: functional, cell-based
T1 sequence (P41180 whole entry): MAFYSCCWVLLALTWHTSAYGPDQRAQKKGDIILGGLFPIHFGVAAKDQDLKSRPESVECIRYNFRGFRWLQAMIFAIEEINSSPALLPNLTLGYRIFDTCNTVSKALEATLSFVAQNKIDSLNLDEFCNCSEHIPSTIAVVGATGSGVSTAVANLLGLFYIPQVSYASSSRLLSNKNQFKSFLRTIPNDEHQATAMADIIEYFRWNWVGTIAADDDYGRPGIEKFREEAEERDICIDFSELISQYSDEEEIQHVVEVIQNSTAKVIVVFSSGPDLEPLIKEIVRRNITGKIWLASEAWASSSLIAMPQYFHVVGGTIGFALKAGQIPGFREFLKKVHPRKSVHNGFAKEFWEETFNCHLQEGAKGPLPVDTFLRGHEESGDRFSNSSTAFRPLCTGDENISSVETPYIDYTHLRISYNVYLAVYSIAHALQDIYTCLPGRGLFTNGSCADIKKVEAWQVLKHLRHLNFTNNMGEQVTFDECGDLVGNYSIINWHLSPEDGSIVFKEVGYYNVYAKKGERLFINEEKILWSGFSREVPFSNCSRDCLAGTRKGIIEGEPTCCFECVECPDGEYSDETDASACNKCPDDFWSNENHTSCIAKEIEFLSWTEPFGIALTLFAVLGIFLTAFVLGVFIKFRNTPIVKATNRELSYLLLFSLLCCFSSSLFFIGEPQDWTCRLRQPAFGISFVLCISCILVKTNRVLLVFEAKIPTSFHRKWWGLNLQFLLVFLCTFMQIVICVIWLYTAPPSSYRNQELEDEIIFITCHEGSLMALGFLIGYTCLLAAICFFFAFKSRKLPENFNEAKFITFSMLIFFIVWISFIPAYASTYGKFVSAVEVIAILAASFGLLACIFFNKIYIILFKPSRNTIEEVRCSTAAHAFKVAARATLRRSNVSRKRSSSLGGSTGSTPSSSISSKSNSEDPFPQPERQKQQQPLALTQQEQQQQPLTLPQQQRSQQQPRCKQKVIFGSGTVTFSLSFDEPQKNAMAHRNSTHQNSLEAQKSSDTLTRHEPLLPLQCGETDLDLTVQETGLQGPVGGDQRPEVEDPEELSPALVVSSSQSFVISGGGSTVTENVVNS
In short: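 Fluorescence-based intracellular Ca2+ mobilization, read on FLIPR, in human TT cells carrying endogenous calcium-sensing receptor. IC50 values are means of two experiments.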

[2] = molecular target: T2, Extracellular calcium-sensing receptor (Rattus norvegicus, UniProt P48442); assay: Inhibition of extracellular calcium-induced inositol triphosphate generation in rat MTC cells expressing calcium-sensing receptor; assay type: functional, cell-based
T2 sequence (P48442 whole entry): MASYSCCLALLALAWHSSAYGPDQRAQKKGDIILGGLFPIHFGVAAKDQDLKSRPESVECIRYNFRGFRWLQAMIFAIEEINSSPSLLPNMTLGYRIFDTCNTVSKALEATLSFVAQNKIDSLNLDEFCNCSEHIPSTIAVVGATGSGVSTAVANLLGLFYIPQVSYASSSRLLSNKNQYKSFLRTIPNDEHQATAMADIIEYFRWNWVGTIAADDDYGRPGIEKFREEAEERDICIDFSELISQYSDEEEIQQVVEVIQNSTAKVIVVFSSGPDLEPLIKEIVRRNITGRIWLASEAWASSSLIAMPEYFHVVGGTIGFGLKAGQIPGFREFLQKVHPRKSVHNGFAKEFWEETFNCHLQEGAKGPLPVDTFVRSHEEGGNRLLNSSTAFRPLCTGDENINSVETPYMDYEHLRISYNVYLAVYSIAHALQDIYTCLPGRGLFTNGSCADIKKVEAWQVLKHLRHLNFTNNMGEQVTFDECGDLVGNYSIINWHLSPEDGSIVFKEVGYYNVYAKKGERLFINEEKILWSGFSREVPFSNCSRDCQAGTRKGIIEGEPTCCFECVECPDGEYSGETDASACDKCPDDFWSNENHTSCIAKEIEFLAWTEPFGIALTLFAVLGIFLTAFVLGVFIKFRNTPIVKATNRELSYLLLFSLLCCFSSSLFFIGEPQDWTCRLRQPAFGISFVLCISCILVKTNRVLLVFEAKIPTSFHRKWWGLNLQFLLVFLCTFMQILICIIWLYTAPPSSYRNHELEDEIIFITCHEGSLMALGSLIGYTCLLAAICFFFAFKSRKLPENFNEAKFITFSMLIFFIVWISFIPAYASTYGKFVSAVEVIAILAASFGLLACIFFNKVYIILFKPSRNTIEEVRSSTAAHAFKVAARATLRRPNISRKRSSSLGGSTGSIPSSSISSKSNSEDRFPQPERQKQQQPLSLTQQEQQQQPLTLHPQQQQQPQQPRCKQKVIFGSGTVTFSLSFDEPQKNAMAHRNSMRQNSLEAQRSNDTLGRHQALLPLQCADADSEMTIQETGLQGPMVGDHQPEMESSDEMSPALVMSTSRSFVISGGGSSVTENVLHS

IC50 [1] | IC50 [2] | Compound
11400 nM |  | COc1ccc(CC(C)(C)NCC(O)COc2ccc(S(C)(=O)=O)c(C)c2)cc1 (centres undefined)
270 nM |  | CC(C)(Cc1cc2ccccc2s1)NC[C@@H](O)[C@H]1CCCN1Cc1cccc(C#N)c1
3300 nM |  | CC(C)(Cc1ccc(F)cc1)NC[C@@H](O)COc1ccc(OC(F)(F)F)cc1
6180 nM |  | CC(C)(Cc1ccc(F)cc1)NC[C@@H](O)CSc1cccc(Cl)c1Cl
4600 nM |  | N#Cc1c(Cl)cccc1OC[C@H](O)CNc1ccc2ccccc2c1
1000 nM |  | CC(C)(Cc1csc2ccccc12)NC[C@@H](O)[C@H]1CCCN1Cc1cccc(C#N)c1
160 nM |  | CC(C)(Cc1ccc2ccccc2c1)NC[C@@H](O)[C@H]1CCCN1Cc1ccccc1[N+](=O)[O-]
240 nM |  | CC(C)(Cc1ccc2ccccc2c1)NC[C@@H](O)[C@H]1CCCN1Cc1cccc(Cl)c1C#N
140 nM |  | CC(C)(Cc1ccc2ccccc2c1)NC[C@@H](O)[C@H]1CCCN1Cc1cccc([N+](=O)[O-])c1
2670 nM |  | COc1ccc(CC(C)(C)NC[C@@H](O)[C@H]2CCCN2Cc2cccc(C#N)c2)cc1
600 nM |  | CC(C)(Cc1ccc(F)cc1)NC[C@@H](O)COc1cccc(Cl)c1C#N
8430 nM |  | CC(C)(Cc1ccc2ccccc2c1)NC[C@@H](O)[C@H]1CCCN1C(=O)c1cccc(C#N)c1
140 nM | 2560 nM | CC(C)(Cc1ccc2ccccc2c1)NC[C@@H](O)[C@H]1CCCN1Cc1cccc(F)c1O
60 nM |  | CC(C)(Cc1cc2ccccc2s1)NC[C@H](O)COc1ccccc1C#N
270 nM |  | CN(C[C@@H](O)COc1cccc(Cl)c1C#N)C(C)(C)Cc1ccc2ccccc2c1
250 nM |  | CC(C)(Cc1ccc2ccccc2c1)NC[C@@H](O)[C@H]1CCCN1Cc1ccc(C#N)cc1
1390 nM |  | COc1ccc(CC(C)(C)NC[C@H](O)COc2cccc(OC)c2)cc1
880 nM |  | CC(C)(Cc1ccc2ccccc2c1)NCCCOc1cccc(Cl)c1C#N
6840 nM |  | CC(C)(Cc1ccc2ccccc2c1)NC[C@@H](O)[C@H]1CCCN1Cc1cccc(C(=O)O)c1
1350 nM |  | CC(C)(Cc1nc2ccccc2s1)NC[C@@H](O)[C@H]1CCCN1Cc1cccc(C#N)c1
2470 nM |  | CC(C)(Cc1ccc2ccccc2c1)NC[C@@H](O)[C@H]1CCCN1Cc1cccc(-c2ccccc2)c1

IC50 [1] | IC50 [2] | Compound
1270 nM |  | CC(C)(Cc1ccc2ccccc2c1)NC[C@H](O)[C@H]1CCCN1Cc1ccccc1C#N
970 nM |  | CC(C)(Cc1ccc2ccccc2c1)NC[C@@H](O)[C@H]1CCCN1Cc1ccccc1O
3860 nM |  | N#Cc1c(Cl)cccc1OC[C@H](O)CNCCc1ccc2ccccc2c1
790 nM |  | CC(C)(Cc1ccc2ccccc2c1)NC[C@@H](O)[C@H]1CCCN1Cc1ccc([N+](=O)[O-])cc1
1190 nM |  | COc1cccc(CN2CCC[C@@H]2[C@H](O)CNC(C)(C)Cc2ccc3ccccc3c2)c1
9430 nM |  | CC(C)(Cc1ccccc1)NC[C@H](O)COc1ccccc1S(C)(=O)=O
1160 nM |  | CC(C)(Cc1ccc2ccccc2c1)NC[C@@H](O)[C@H]1CCCN1Cc1cccc(O)c1
360 nM |  | CC(C)(Cc1ccc2ccccc2c1)NC[C@@H](O)[C@H]1CCCN1Cc1cccc(F)c1F
1570 nM |  | CC(C)(Cc1ccc2ccccc2c1)NC[C@@H](O)[C@H]1CCCN1Cc1cccc(Br)c1
1560 nM |  | COc1cccc(CN2CCC[C@@H]2[C@H](O)CNC(C)(C)Cc2ccc3ccccc3c2)c1O
30 nM |  | CC(C)(Cc1ccc2ccccc2c1)NC[C@@H](O)COc1ccccc1C#N
50 nM |  | CC(C)(Cc1ccc2ccccc2c1)NC[C@H](O)COc1cccc(Cl)c1C#N
340 nM |  | CC(C)(Cc1ccc2ccccc2c1)NC[C@@H](O)[C@H]1CCCN1Cc1ccccc1C#N
440 nM |  | CC(C)(Cc1cc2ccccc2[nH]1)NC[C@@H](O)[C@H]1CCCN1Cc1cccc(C#N)c1
50 nM | 530 nM | CC(C)(Cc1ccc2ccccc2c1)NC[C@@H](O)COc1cccc(Cl)c1C#N
750 nM |  | CC(C)(Cc1ccc2ccccc2c1)NC[C@@H](O)[C@H]1CCCN1Cc1cccc(F)c1
2840 nM |  | CC(C)(Cc1nc2ccccc2[nH]1)NC[C@@H](O)[C@H]1CCCN1Cc1cccc(C#N)c1
100 nM |  | CC(C)(Cc1cc2ccccc2[nH]1)NC[C@H](O)COc1ccccc1C#N
140 nM |  | CC(C)(Cc1ccc2ccccc2c1)NC[C@@H](O)[C@H]1CCCN1Cc1cccc([N+](=O)[O-])c1O
190 nM | 2200 nM | CC(C)(Cc1ccc2ccccc2c1)NC[C@@H](O)[C@H]1CCCN1Cc1cccc(C#N)c1
